Results reported in article PMC5260863 (Journal of medicinal chemistry, 2016).
Values joined by “and” are separate entries in the source; they are usually repeats but may differ in a detail not shown here. Equal values may be shown once. Each block holds one molecule with its values, some of them ahead of it.

Tests used:
HEK293 lysate = HEK293 lysate inhibition assay; format: biochemical, human; conditions: read-out: IC50 HEK293, mean of at least three experiments ± SEM
HeLa cells = test: HeLa EC50 analysis; format: cell-based, human; conditions: 48 hours of treatment
MV4–11 cells [1] = test: Western blot analysis of MV4–11 cells; format: cell-based, human; conditions: for AcHH3 and AcHH4 at varied doses: 6 hours
How it was run: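 Cells were seeded at 500k cells/mL in 6-well plates and pre-incubated 24 h. They were then exposed to test compound at 100 nM for 24 h, or at varied doses for 6 h. Pellets were lysed in RIPA (Tris, NaCl, EDTA, SDS, deoxycholate, Triton X-100), sonicated, spun 15 min at 4°C, then heated in β-mercaptoethanol/LDS at 90°C. Primary antibody ran overnight at 4°C. Bands were normalized to actin, n ≥ 2.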

HEK293 cells = test: HEK293 EC50 analysis; format: cell-based, human; conditions: 48 hours of treatment
MV4–11 cells [2] = test: MV4–11 EC50 analysis; format: cell-based, human
recombinant HDAC1 = recombinant HDAC1 (Homo sapiens, UniProt Q13547); test: Recombinant HDAC Vmax study; format: biochemical
human PBMCs = test: Human peripheral blood mononuclear cell analysis; format: cell-based
[3] = ESI-LCMS glucuronidation assay; format: in vitro ADME, human; conditions: 12 hours at 37°C; for glucuronidation in human liver microsomes with UDP Glucuronic acid: alamethicin, ESI-LCMS
How it was run: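 Pooled mixed-gender human liver microsomes at 250 µg/mL in 100 mM Tris HCl, pH 7.5. Alamethicin 1 µg/mL and MgCl2 5 mM (final), rocked 15 min at 4°C for pore formation. Test compound (5 mM stock) added with UDPGA (50 mM stock) or water, rocked 12 h at 37°C. Quenched with water/acetonitrile/formic acid 47:50:3, centrifuged 15000g. Supernatant analysed by reversed-phase ESI-LCMS TIC.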

RPMI-8226 cells = test: Cell viability, CellTiter-Blue; format: cell-based, human; conditions: even at mM concentrations
recombinant HDAC3 = recombinant HDAC3 (Homo sapiens, UniProt O15379); test: Recombinant HDAC Vmax study; format: biochemical
recombinant HDAC3, sequence (O15379 whole entry): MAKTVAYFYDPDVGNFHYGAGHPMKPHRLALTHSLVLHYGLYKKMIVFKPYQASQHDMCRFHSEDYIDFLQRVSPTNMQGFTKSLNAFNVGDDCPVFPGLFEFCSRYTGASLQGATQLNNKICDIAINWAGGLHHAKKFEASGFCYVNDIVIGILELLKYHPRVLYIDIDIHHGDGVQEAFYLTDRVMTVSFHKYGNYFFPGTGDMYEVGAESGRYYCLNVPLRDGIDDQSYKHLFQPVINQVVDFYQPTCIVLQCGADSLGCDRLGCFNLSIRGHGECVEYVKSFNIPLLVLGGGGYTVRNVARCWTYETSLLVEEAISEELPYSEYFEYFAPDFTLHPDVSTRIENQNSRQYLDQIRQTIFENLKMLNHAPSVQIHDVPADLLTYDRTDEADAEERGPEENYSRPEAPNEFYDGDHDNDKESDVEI
recombinant HDAC3, sequence (Q9Y618 395-489 partner limits assumed): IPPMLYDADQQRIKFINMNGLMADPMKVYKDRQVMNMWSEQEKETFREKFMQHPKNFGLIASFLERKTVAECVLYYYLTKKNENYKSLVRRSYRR

recombinant HDAC1, sequence (Q13547 whole entry): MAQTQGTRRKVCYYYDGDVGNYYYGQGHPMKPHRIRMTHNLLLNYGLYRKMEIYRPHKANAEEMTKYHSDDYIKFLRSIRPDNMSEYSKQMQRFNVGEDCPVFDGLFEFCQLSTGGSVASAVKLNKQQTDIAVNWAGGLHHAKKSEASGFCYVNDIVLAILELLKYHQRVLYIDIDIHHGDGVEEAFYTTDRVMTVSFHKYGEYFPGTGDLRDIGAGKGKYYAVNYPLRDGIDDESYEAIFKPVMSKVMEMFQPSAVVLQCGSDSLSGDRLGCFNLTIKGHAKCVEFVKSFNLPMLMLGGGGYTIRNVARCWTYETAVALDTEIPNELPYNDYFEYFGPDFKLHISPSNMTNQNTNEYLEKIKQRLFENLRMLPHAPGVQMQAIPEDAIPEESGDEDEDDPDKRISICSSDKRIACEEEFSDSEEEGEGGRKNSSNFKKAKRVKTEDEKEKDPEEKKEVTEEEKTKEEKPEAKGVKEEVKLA

SMILES: CCCCNNC(=O)c1ccc(OC)cc1 [1a, N’-butyl-4-methoxybenzohydrazide]
- IC50 (HEK293 lysate): 727 ± 10.8 nM

SMILES: CCCCNNC(=O)c1cc2ccccc2o1 [1b, N’-butylbenzofuran-2-carbohydrazide]
- IC50 (HEK293 lysate): 1690 ± 38 nM

SMILES: CCCCNNC(=O)c1ccc(Oc2ccccc2)cc1 [1c, N’-butyl-4-phenoxybenzohydrazide]
- IC50 (HEK293 lysate): 1690 ± 298 nM

SMILES: CCCCNNC(=O)c1cccnc1 [1d, N’-butylnicotinohydrazide]
- IC50 (HEK293 lysate): 4680 ± 909 nM

SMILES: CCCCNNC(=O)c1cccs1 [1f, N’-butylthiophene-2-carbohydrazide]
- IC50 (HEK293 lysate): 3460 ± 669 nM

SMILES: CCCCNNC(=O)c1ccco1 [1g, N’-butylfuran-2-carbohydrazide]
- IC50 (HEK293 lysate): > 10000 nM

SMILES: CCCCNNC(=O)CCc1ccccc1 [1h, N’-butyl-3-phenylpropanehydrazide]
- IC50 (HEK293 lysate): > 10000 nM

SMILES: CCCCNNC(=O)/C=C/c1ccccc1 [1i, N’-butylcinnamohydrazide]
- IC50 (HEK293 lysate): 1440 ± 86.1 nM

SMILES: CCCCNNC(=O)c1cccc2ccccc12 [1j, N’-butyl-1-napthohydrazide]
- IC50 (HEK293 lysate): > 10000 nM

SMILES: CCCCNNC(=O)c1ccc(CNC(=O)c2ccccc2)cc1 [1l, N-(4-(2-butylhydrazine-1-carbonyl)benzyl)benzamide]
- killing of HeLa cells (HeLa cells): Neither 1l, 2d, nor 3b display effective killing of this solid tumor cell line
- upregulation of Acetylated Histones H3 and H4 (AcHH3/AcHH4) (MV4–11 cells [1]; 100 nM, 24 hours): higher upregulation of Acetylated Histones H3 and H4 (AcHH3/AcHH4) than vorinostat and entinostat
- AcHH3 and AcHH4 at varied doses (MV4–11 cells [1]): dose-dependent increase in AcHH3 and AcHH4
- killing of HEK293 cells (HEK293 cells): Neither 11, 2d, nor 3b display effective killing of this solid tumor cell line

SMILES: C/C=C/CNNC(=O)c1ccc(CNC(=O)c2ccccc2)cc1 [2a, (E)-N-(4-(2-(but-2-en-1-yl)hydrazine-1-carbonyl)benzyl)benzamide]
- IC50 (HEK293 lysate): > 10000 nM

SMILES: CC(C)NNC(=O)c1ccc(CNC(=O)c2ccccc2)cc1 [2b, N-(4-(2-isopropylhydrazine-1-carbonyl)benzyl)benzamide]
- IC50 (HEK293 lysate): > 10000 nM

SMILES: CC/C=N/NC(=O)c1ccc(CNC(=O)c2ccccc2)cc1 [2c, (E)-N-(4-(2-propylidenehydrazine-1-carbonyl)benzyl)benzamide]
- activity against MV4–11 cells (MV4–11 cells [2]; doses as high as 250 µM, negative control): no appreciable activity
- IC50 (HEK293 lysate): > 10000 nM
- upregulation of Acetylated Histones H3 and H4 (AcHH3/AcHH4) (MV4–11 cells [1]; 100 nM, 24 hours): no appreciable ability to increase acetylation of histones H3 and H4

- mode of inhibition, HDAC1 (Lineweaver-Burke plot) (recombinant HDAC1): mixed inhibition
SMILES: CCCNNC(=O)c1ccc(CNC(=O)c2ccccc2)cc1 [2d, N-(4-(2-propylhydrazine-1-carbonyl)benzyl)benzamide]
- killing of HeLa cells (HeLa cells): Neither 1l, 2d, nor 3b display effective killing of this solid tumor cell line
- toxicity toward PBMCs compared to panobinostat (human PBMCs; 24 hours treatment): superior toxicity (less PBMC killing) than panobinostat
- less toxicity toward PBMCs than 3b (human PBMCs; vs 3b, until the high micromolar range): 10 fold and ~ 10 fold
- upregulation of Acetylated Histones H3 and H4 (AcHH3/AcHH4) (MV4–11 cells [1]; 100 nM, 24 hours): higher upregulation of Acetylated Histones H3 and H4 (AcHH3/AcHH4) than vorinostat and entinostat
- AcHH3 and AcHH4 at varied doses (MV4–11 cells [1]): dose-dependent increase in AcHH3 and AcHH4
- killing of HEK293 cells (HEK293 cells): Neither 11, 2d, nor 3b display effective killing of this solid tumor cell line
- metabolites in human liver microsomes ([3]; with and without UDPGA, no NADPH added): Neither vessel contained any detectable metabolites other than parent compound

SMILES: O=C(NCc1ccc(C(=O)NNCCC(F)(F)F)cc1)c1ccccc1 [2f, N-(4-(2-(3,3,3-trifluoropropyl)hydrazine-1-carbonyl)benzyl)benzamide]
- IC50 (HEK293 lysate): 1230 ± 136 nM

SMILES: O=C(NCc1ccc(C(=O)NNCC2CC2)cc1)c1ccccc1 [2g, N-(4-(2-(cyclopropylmethyl)hydrazine-1-carbonyl)benzyl)benzamide]
- IC50 (HEK293 lysate): 1620 ± 196 nM

SMILES: CCCCCCCNNC(=O)c1ccc(CNC(=O)c2ccccc2)cc1 [2h, N-(4-(2-heptylhydrazine-1-carbonyl)benzyl)benzamide]
- IC50 (HEK293 lysate): 2160 ± 896 nM

SMILES: CCCCCCCCNNC(=O)c1ccc(CNC(=O)c2ccccc2)cc1 [2i, N-(4-(2-octylhydrazine-1-carbonyl)benzyl)benzamide]
- IC50 (HEK293 lysate): > 10000 nM

SMILES: CCCCCCNNC(=O)c1ccc(CNC(=O)c2ccccc2)cc1 [2j, N-(4-(2-hexylhydrazine-1-carbonyl)benzyl)benzamide]
- IC50 (HEK293 lysate): 550 ± 134 nM

SMILES: CCCCCCCCCCNNC(=O)c1ccc(CNC(=O)c2ccccc2)cc1 [2k, N-(4-(2-decylhydrazine-1-carbonyl)benzyl)benzamide]
- IC50 (HEK293 lysate): > 10000 nM

SMILES: CCNNC(=O)c1ccc(CNC(=O)c2ccccc2)cc1 [2l, N-(4-(2-ethylhydrazine-1-carbonyl)benzyl)benzamide]
- IC50 (HEK293 lysate): 427 ± 110 nM

SMILES: O=C(NCc1ccc(C(=O)NNCC2CCC2)cc1)c1ccccc1 [2m, N-(4-(2-(cyclobutylmethyl)hydrazine-1-carbonyl)benzyl)benzamide]
- IC50 (HEK293 lysate): 1880 ± 212 nM

SMILES: CCNNC(=O)c1ccc(CNC(=O)/C=C/c2ccccc2)cc1 [3a, N-(4-(2-ethylhydrazine-1-carbonyl)benzyl)cinnamide]
- IC50 (HEK293 lysate): 171 ± 34.2 nM

- decrease in EC50 in MV4–11 cells compared to 2d (MV4–11 cells [2]; vs 2d): ~2.5 fold
- glucuronidation in human liver microsomes with UDP Glucuronic acid [3]: not readily glucuronidated
SMILES: CCCNNC(=O)c1ccc(CNC(=O)/C=C/c2ccccc2)cc1 [3b, N-(4-(2-propylhydrazine-1-carbonyl)benzyl)cinnamamide]
- kill curve against RPMI-8226 (RPMI-8226 cells): incomplete kill curves
- killing of HeLa cells (HeLa cells): Neither 1l, 2d, nor 3b display effective killing of this solid tumor cell line
- toxicity toward PBMCs compared to panobinostat (human PBMCs; 24 hours treatment): superior toxicity (less PBMC killing) than panobinostat
- upregulation of Acetylated Histones H3 and H4 (AcHH3/AcHH4) (MV4–11 cells [1]; 100 nM, 24 hours): higher upregulation of Acetylated Histones H3 and H4 (AcHH3/AcHH4) than vorinostat and entinostat
- AcHH3 and AcHH4 at varied doses (MV4–11 cells [1]): dose-dependent increase in AcHH3 and AcHH4
- killing of HEK293 cells (HEK293 cells): Neither 11, 2d, nor 3b display effective killing of this solid tumor cell line

SMILES: CCCCCNNC(=O)c1ccc(CNC(=O)/C=C/c2ccccc2)cc1 [3d, N-(4-(2-pentylhydrazine-1-carbonyl)benzyl)cinnamide]
- IC50 (HEK293 lysate): 691 ± 54.7 nM

SMILES: CCCCCCNNC(=O)c1ccc(CNC(=O)/C=C/c2ccccc2)cc1 [3e, N-(4-(2-hexylhydrazine-1-carbonyl)benzyl)cinnamamide]
- IC50 (HEK293 lysate): 1720 ± 139 nM

SMILES: Cc1[nH]c2ccccc2c1CCNCc1ccc(/C=C/C(=O)NO)cc1 [Panobinostat, panobinostat, reference compound]
- concentration at which toxicity toward PBMCs is displayed (human PBMCs; 24 hours treatment): 10 nM
- Acetylated Tubulin (AcTub) levels (MV4–11 cells [1]; 100 nM, 24 hours, marker of HDAC6 inhibition): the only inhibitor to raise Acetylated Tubulin (AcTub) levels at this concentration

SMILES: O=C(CCCCCCC(=O)Nc1ccccc1)NO [vorinostat, reference compound]
- mode of inhibition, HDAC1 (Lineweaver-Burke plot) (recombinant HDAC1): competitive inhibition
- mode of inhibition, HDAC3 (Lineweaver-Burke plot) (recombinant HDAC3): competitive inhibition
- glucuronidation in human liver microsomes with UDP Glucuronic acid [3]: presence of the o-glucuronidated metabolite
